Measurements as given in ChEMBL document CHEMBL5126601 (ACS Med Chem Lett, 2022).
Calls of active or inactive are those of the source. The calls are words filed in the database; no cut-off is given here.

Experiments:
Adenosine receptor A1 [1] = target: T1, Adenosine receptor A1 (Homo sapiens, UniProt P30542); assay: Binding affinity to human wild type adenosine A1 receptor expressed in Expi293F cells assessed as dissociation constant by surface plasmon resonance assay
T1 sequence (P30542 whole entry): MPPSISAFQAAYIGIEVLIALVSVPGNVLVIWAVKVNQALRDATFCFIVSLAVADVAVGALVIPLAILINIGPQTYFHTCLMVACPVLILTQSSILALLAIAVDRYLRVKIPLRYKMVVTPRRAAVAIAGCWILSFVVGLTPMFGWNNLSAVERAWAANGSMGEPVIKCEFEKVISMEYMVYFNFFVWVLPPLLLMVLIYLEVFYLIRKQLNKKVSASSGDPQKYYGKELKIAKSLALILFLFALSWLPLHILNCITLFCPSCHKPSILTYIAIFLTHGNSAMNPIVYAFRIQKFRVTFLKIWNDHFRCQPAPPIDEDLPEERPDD

Adenosine receptor A2a [2] = target: T2, Adenosine receptor A2a (Homo sapiens, UniProt P29274); assay: Antagonist activity at human adenosine A2A receptor expressed in HEK293T cells assessed as inhibition of 500 nM NECA-induced cAMP accumulation by GloSensor cAMP accumulation assay; conditions: filed as antagonist
T2 sequence (P29274 whole entry): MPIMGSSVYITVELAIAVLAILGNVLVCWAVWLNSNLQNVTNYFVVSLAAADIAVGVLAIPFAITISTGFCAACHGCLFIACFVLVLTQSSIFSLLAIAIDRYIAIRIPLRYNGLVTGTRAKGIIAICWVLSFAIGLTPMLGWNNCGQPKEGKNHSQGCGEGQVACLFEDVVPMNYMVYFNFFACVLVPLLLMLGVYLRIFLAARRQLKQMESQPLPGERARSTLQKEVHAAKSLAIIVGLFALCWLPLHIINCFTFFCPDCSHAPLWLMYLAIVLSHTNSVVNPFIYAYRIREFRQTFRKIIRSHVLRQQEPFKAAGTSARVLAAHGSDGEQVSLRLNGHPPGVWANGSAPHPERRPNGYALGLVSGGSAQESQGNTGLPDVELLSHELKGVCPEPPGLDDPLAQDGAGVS

[3] = target: T3, Adenosine receptor A1 (Homo sapiens) (UniProt P30542); assay: Binding affinity to human wild type adenosine A1 receptor expressed in Expi293F cells assessed as affinity on-rate by surface plasmon resonance assay
T3 sequence (whole entry): T1 sequence (P30542 whole entry)

[4] = target: T3, Adenosine receptor A1 (Homo sapiens); assay: Binding affinity to human wild type adenosine A1 receptor expressed in Expi293F cells assessed as affinity off-rate by surface plasmon resonance assay
Adenosine receptor A2a [5] = target: T2, Adenosine receptor A2a; assay: Binding affinity to human wild type adenosine A2A receptor expressed in Expi293F cells assessed as dissociation constant by surface plasmon resonance assay
Adenosine receptor A2a [6] = target: T2, Adenosine receptor A2a; assay: Antagonist activity at human adenosine A2A receptor expressed in HEK293T cells assessed as inhibition of EC20 concentration of NECA-induced cAMP accumulation by measuring fold change in potency by GloSensor cAMP accumulation assay; format: functional, cell-based; conditions: filed as antagonist
HEK-293T = assay: Effect on cAMP accumulation in HEK293T cells by GloSensor cAMP accumulation assay; format: functional, cell-based; conditions: Homo sapiens
Outline: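 HEK293T cells transiently expressing the A2A receptor, with a GloSensor luciferase cAMP read-out. Compound concentration series were tested against NECA at EC80 (500 nM) or EC20 (3 nM), and for agonist activity alone. Cells lacking transfected A2A served as control. Responses are expressed as a percentage of the maximum NECA response, as mean ± SEM of at least three independent experiments in technical duplicate.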

Adenosine receptor A2b [7] = target: T4, Adenosine receptor A2b (Homo sapiens, UniProt P29275); assay: Binding affinity to human wild type adenosine A2B receptor expressed in Expi293F cells assessed as dissociation constant by surface plasmon resonance assay
T4 sequence (P29275 whole entry): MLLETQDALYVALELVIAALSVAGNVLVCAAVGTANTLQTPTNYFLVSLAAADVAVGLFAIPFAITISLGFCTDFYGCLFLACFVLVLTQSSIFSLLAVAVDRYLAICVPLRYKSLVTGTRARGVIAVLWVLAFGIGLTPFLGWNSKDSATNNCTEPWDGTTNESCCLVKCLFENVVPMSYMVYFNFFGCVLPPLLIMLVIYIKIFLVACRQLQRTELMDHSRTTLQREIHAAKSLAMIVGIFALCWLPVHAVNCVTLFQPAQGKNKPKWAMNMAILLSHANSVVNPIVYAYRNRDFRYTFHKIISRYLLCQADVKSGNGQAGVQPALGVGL

Adenosine receptor A2a [8] = target: T2, Adenosine receptor A2a; assay: Antagonist activity at human adenosine A2A receptor expressed in HEK293T cells assessed as inhibition of EC20 concentration of NECA-induced cAMP accumulation at higher concentration by GloSensor cAMP accumulation assay; format: functional, cell-based; conditions: filed as antagonist
Outline: (§1)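 HEK293T cells expressing A2A, GloSensor luciferase cAMP read-out; concentration–response curves run against EC20 NECA (3 nM). Data as % of maximum NECA response; mean ± SEM of at least three independent experiments in technical duplicate. Maximum tested concentration 0.63 mM where compound supply was limited; compounds also checked in cells lacking transfected A2A.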

Adenosine receptor A3 = target: T5, Adenosine receptor A3 (Homo sapiens, UniProt P0DMS8); assay: (§2) Binding affinity to human wild type adenosine A3 receptor expressed in Expi293F cells assessed as dissociation constant by surface plasmon resonance assay
T5 sequence (P0DMS8 whole entry): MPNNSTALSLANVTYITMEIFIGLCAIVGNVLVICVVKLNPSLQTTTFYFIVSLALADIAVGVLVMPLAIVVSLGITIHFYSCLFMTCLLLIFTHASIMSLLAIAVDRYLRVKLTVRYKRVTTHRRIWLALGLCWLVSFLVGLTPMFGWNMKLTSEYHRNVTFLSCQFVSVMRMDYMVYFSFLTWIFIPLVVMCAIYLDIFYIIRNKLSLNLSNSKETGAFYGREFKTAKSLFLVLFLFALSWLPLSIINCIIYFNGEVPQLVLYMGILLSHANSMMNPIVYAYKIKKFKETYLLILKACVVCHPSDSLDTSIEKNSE

[9] = target: T6, Adenosine receptor A3 (Homo sapiens) (UniProt P0DMS8); assay: Binding affinity to human wild type adenosine A3 receptor expressed in Expi293F cells assessed as affinity on-rate by surface plasmon resonance assay
T6 sequence (whole entry): T5 sequence (P0DMS8 whole entry)

[10] = target: T6, Adenosine receptor A3 (Homo sapiens); assay: as §2
[11] = target: Glycogen synthase kinase-3 alpha (Homo sapiens, UniProt P49840); assay: Inhibition of recombinant human GSKalpha
Chain of Glycogen synthase kinase-3 alpha (P49840 whole entry): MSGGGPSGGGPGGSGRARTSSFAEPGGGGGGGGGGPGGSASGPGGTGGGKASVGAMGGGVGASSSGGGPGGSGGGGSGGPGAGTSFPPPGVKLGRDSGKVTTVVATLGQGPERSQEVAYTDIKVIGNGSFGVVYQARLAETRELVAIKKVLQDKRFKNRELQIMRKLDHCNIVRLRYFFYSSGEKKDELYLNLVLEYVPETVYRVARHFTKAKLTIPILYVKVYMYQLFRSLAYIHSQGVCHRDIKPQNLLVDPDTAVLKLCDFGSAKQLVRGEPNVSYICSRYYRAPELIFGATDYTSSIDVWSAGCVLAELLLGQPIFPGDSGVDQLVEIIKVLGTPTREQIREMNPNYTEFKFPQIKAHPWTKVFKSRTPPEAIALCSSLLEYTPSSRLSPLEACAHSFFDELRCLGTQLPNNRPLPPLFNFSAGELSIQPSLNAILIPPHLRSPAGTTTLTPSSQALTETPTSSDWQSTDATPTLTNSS

Adenosine receptor A1 [12] = target: T1, Adenosine receptor A1; assay: Binding affinity to human wild type adenosine A1 receptor expressed in Expi293F cells assessed as affinity on-rate by surface plasmon resonance assay
Adenosine receptor A2b [13] = target: T4, Adenosine receptor A2b; assay: Binding affinity to human wild type adenosine A2B receptor expressed in Expi293F cells assessed as inhibition constant by surface plasmon resonance assay
[14] = target: T7, Adenosine receptor A2b (Homo sapiens) (UniProt P29275); assay: Binding affinity to human wild type adenosine A2B receptor expressed in Expi293F cells assessed as affinity off-rate by surface plasmon resonance assay
T7 sequence (whole entry): T4 sequence (P29275 whole entry)

Adenosine receptor A2b [15] = target: T4, Adenosine receptor A2b; assay: Binding affinity to human wild type adenosine A2B receptor expressed in Expi293F cells assessed as affinity on-rate by surface plasmon resonance assay
Adenosine receptor A2a [16] = target: T2, Adenosine receptor A2a; assay: Antagonist activity at human adenosine A2A receptor expressed in HEK293T cells assessed as inhibition of EC20 concentration of NECA-induced cAMP accumulation by GloSensor cAMP accumulation assay; format: functional, cell-based; conditions: filed as antagonist; outline: as §1
Adenosine receptor A2a [17] = target: T2, Adenosine receptor A2a; assay: Antagonist activity at human adenosine A2A receptor expressed in HEK293T cells assessed as inhibition of NECA-induced Gs short protein activation by TRUPATH assay; format: functional, cell-based

| Structure (SMILES) | Kd (Adenosine receptor A1 [1]) | Kd (Adenosine receptor A2a [5]) | Kd (Adenosine receptor A2b [7]) | Kd (Adenosine receptor A3) | other results |
| --- | --- | --- | --- | --- | --- |
| O=C1NC(=O)C(c2cccc(Cl)c2)=C1Nc1ccc(O)c(Cl)c1 | 2.21 µM | 0.11 µM |  |  | Activity (Adenosine receptor A2a [2]): Active; K [3]: 1.21 10^5/M/s; K [4]: 0.27 s⁻¹; Activity (Adenosine receptor A2a [6]): Active |
| CCNC(=O)[C@H]1O[C@@H](n2cnc3c(N)ncnc32)[C@H](O)[C@@H]1O |  |  |  |  | Activity (HEK-293T): Active |
| CS(=O)(=O)c1ccc(C(=O)Nc2cccc(Cl)c2)cc1 | 7.6 µM | 13.5 µM | 19.3 µM | 18 µM | Activity (Adenosine receptor A2a [8]): Active |
| Nc1nsc(-c2ccccc2)n1 | 122 µM | 139 µM | 108 µM | 102 µM |  |
| CC(C)NC(=O)c1cc(-c2ccccc2)[nH]n1 | 70 µM | 49 µM | 196 µM | 80 µM | Activity (Adenosine receptor A2a [8]): Active |
| COc1cc(/C=N/Nc2ncnc3c2cnn3-c2ccccc2)ccc1O | 1.21 µM |  |  |  | Activity [9]: Active; K [3]: 5.33 10^4/M/s; K [4]: 0.06 s⁻¹; Activity [10]: Active; Activity (Adenosine receptor A2a [5]): Active; IC50 [11]: 0.1 µM; Activity (Adenosine receptor A2a [6]): Active |
| Nc1nncc(-c2ccc(Br)cc2)n1 | 1.1 µM | 50 µM |  |  | Activity (Adenosine receptor A2a [8]): Active |
| O[C@H]1CC[C@H](Nc2nc(-c3ccccc3)nc3[nH]ccc23)CC1 | 0.00546 µM |  |  |  | ka (Adenosine receptor A1 [12]): 6.27 10^5/M/s; K [3]: 6.27 10^5/M/s; K [4]: 0.0034 s⁻¹ |
| CC(C)n1ncc2cc(C(=O)NCc3ccco3)cnc21 | 27 µM | 210 µM | 80 µM | 400 µM |  |
| N#Cc1c(N)nc(SCc2ncc[nH]2)c(C#N)c1-c1ccc(O)cc1 |  |  | 0.0782 µM |  | Ki (Adenosine receptor A2b [13]): 0.012 µM; K [14]: 0.0086 s⁻¹; ka (Adenosine receptor A2b [15]): 1.1 10^5/M/s |
| Cc1nn(-c2ccccc2)nc1C(N)=O | 78 µM | 410 µM | 140 µM | 101 µM |  |
| Nc1ccc2nnc(-c3ccccc3)n2n1 | 22.9 µM | 1.11 µM | 120 µM | 160 µM | Activity (Adenosine receptor A2a [16]): Active |
| O=C(Nc1ccc2ccccc2n1)c1ccco1 | 59 µM | 40 µM | 123 µM | 56 µM | IC50 (Adenosine receptor A2a [17]): 0.166 µM |
